Data: paper PMC5629133 (Drugs in R&D, 2017)
Like-named read-outs stand apart in the source and are kept apart here.

Assays:
AGP F1/S variants = AGP F1/S variants (Homo sapiens, UniProt P02763); assay: Effect of other drugs on binding of tamsulosin to human AGP
Summary of the method: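 Commercial human AGP was mixed with unlabelled tamsulosin (40–500 μM solutions added), [3H]tamsulosin, and test compound at 9.62, 19.2 and 48.1 μM, then incubated for 15 min at 37 °C. Ultrafiltration used a 5000 MW cut-off at 2000×g for 5 min at 37 °C. Mixture and filtrate were counted by liquid scintillation. Ki was fitted by non-linear least squares to a competitive inhibition model with non-specific binding held constant.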

[1] = biological target: AGP A variant (S-disopyramide binding site) (Homo sapiens, UniProt P19652); settings: among the drugs tested
Summary of the method: (§1)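 Human AGP was incubated with radiolabelled S-warfarin or [3H]S-disopyramide, with a series of unlabelled marker levels and test compound at 9.62, 19.2 and 48.1 μM, for 15 min at 37 °C. Ultrafiltration ran at 2000×g for 5 min at 37 °C, with a 30,000 MW cut-off for disopyramide. Mixture and filtrate radioactivity were counted by scintillation. Ki came from a non-linear least-squares competitive inhibition model with a constant non-specific binding term.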

AGP F1/S variant mixture = AGP F1/S variant mixture (Homo sapiens, UniProt P02763); assay: Screening: S-warfarin binding with drug at 100-fold concentration; settings: drug at 100-fold concentration of marker
Summary of the method: (§2)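 Radiolabelled S-disopyramide or S-warfarin binding to human AGP was measured with and without test compound at 100-fold the marker concentration. Incubation was 15 min at 37 °C, followed by ultrafiltration at 2000×g and scintillation counting. Marker binding remaining at 100-fold inhibitor was taken as non-specific. Compounds cutting specific binding by more than 70% went forward to quantitative analysis.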

AGP A variant = AGP A variant (Homo sapiens, UniProt P19652); assay: Screening: S-disopyramide binding with drug at 100-fold concentration; settings: drug at 100-fold concentration of marker
Summary of the method: as §2

[2] = biological target: AGP F1/S variant mixture (S-warfarin binding site) (Homo sapiens, UniProt P02763); assay: Competitive inhibition of S-warfarin binding to human AGP by ultrafiltration; settings: among the drugs tested
Summary of the method: as §1

human AGP variants = settings: cited from earlier work; for Binding to AGP: used as positive controls

For `CCN(CC)CCCN(c1ccccc1)C1Cc2ccccc2C1` [Aprindine], the “Effect on binding of tamsulosin” value (AGP F1/S variants) was “significantly decreased” and the “Binding affinity for the AGP A variant (S-disopyramide binding site)” value (shortened to “Binding affinity for the AGP A variant”) [1] was “relatively high”.

With `COc1ccccc1OCCNCC(O)COc1cccc2[nH]c3ccccc3c12` (centres unmarked) [Carvedilol] the “Effect on binding of tamsulosin” value (AGP F1/S variants) was “significantly decreased”.

With `CC[C@H]1OC(=O)[C@H](C)[C@@H](O[C@H]2C[C@@](C)(OC)[C@@H](O)[C@H](C)O2)[C@H](C)[C@@H](O[C@@H]2O[C@H](C)C[C@H](N(C)C)[C@H]2O)[C@](C)(O)C[C@@H](C)C(=O)[C@H](C)[C@@H](O)[C@]1(C)O` [Erythromycin] the “Effect on binding of tamsulosin” value (AGP F1/S variants) was “significantly decreased”, the “Inhibition of binding of warfarin” value (AGP F1/S variant mixture) was “markedly inhibited” and the “Inhibition of binding of S-disopyramide” value (AGP A variant) was “markedly inhibited”.

For `COc1ccc(Cl)cc1C(=O)NCCc1ccc(S(=O)(=O)NC(=O)NC2CCCCC2)cc1` [Glibenclamide], the “Inhibition of binding of S-disopyramide” value (AGP A variant) was “specifically inhibited”.

For `CN(C)C(=O)C(CCN1CCC(O)(c2ccc(Cl)cc2)CC1)(c1ccccc1)c1ccccc1` [Loperamide], the “Inhibition of binding of S-disopyramide” value (AGP A variant) was “specifically inhibited”.

For `Clc1ccc(COC(Cn2ccnc2)c2ccc(Cl)cc2Cl)c(Cl)c1` (centres unmarked) [Miconazole], the “Inhibition of binding of warfarin” value (AGP F1/S variant mixture) was “markedly inhibited” and the “Inhibition of binding of S-disopyramide” value (AGP A variant) was “markedly inhibited”.

In the case of `COC(=O)C1=C(C)NC(C)=C(C(=O)OCCN(C)Cc2ccccc2)C1c1cccc([N+](=O)[O-])c1` (centres unmarked) [Nicardipine], the “Inhibition of binding of warfarin” value (AGP F1/S variant mixture) is reported as “markedly inhibited”, the “Binding affinity for the AGP F1/S variant mixture (S-warfarin binding site)” value (“Binding affinity … (S-warfarin binding site)” below) [2] is reported as “relatively high” and the “Inhibition of binding of S-disopyramide” value (AGP A variant) is reported as “markedly inhibited”.

For `C=C[C@H]1C[N@@]2CC[C@H]1C[C@H]2[C@H](O)c1ccnc2ccc(OC)cc12` [Quinine], the “Inhibition of binding of warfarin” value (AGP F1/S variant mixture) was “markedly inhibited”, the “Binding affinity for the AGP A variant” value [1] was “relatively high” and the “Inhibition of binding of S-disopyramide” value (AGP A variant) was “markedly inhibited”.

For `CCC(C)(C)C(=O)O[C@H]1C[C@@H](C)C=C2C=C[C@H](C)[C@H](CC[C@@H]3C[C@@H](O)CC(=O)O3)[C@H]21` [Simvastatin], the “Inhibition of binding of warfarin” value (AGP F1/S variant mixture) was “markedly inhibited”, the “Binding affinity … (S-warfarin binding site)” value [2] was “relatively high” and the “Inhibition of binding of S-disopyramide” value (AGP A variant) was “markedly inhibited”.

In the case of `CSc1ccc2c(c1)N(CCC1CCCCN1C)c1ccccc1S2` (centres unmarked) [Thioridazine], the “Binding to AGP” value (human AGP variants) is listed as “bind strongly to AGP”, the “Effect on binding of tamsulosin” value (AGP F1/S variants) is listed as “significantly decreased” and the “Inhibition of binding of warfarin” value (AGP F1/S variant mixture) is listed as “markedly inhibited”. For the same compound, the “Binding affinity for the AGP A variant” value [1] was “relatively high”, the “Binding affinity … (S-warfarin binding site)” value [2] was “relatively high” and the “Inhibition of binding of S-disopyramide” value (AGP A variant) was “markedly inhibited”.

In the case of `CN(C)CCC=C1c2ccccc2CCc2ccccc21` [amitriptyline], the “Binding to AGP” value (human AGP variants) is listed as “bind strongly to AGP” and the “Inhibition of binding of S-disopyramide” value (AGP A variant) is listed as “specifically inhibited”.

In the case of `CN(C)CCCN1c2ccccc2Sc2ccc(Cl)cc21` [chlorpromazine], the “AGP variant to which the drug binds” value (human AGP variants; separate AGP variants) is given as “to both variants”.

For `COc1ccc([C@@H]2Sc3ccccc3N(CCN(C)C)C(=O)[C@@H]2OC(C)=O)cc1` [diltiazem], the “Inhibition of binding of S-disopyramide” value (AGP A variant) was “specifically inhibited”.

For `CC(C)N(CCC(C(N)=O)(c1ccccc1)c1ccccn1)C(C)C` (centres unmarked) [disopyramide], the “AGP variant to which the drug binds” value (human AGP variants; separate AGP variants) is listed as “bind specifically to the A variant”.

For `CN(C)CCCN1c2ccccc2CCc2ccccc21` [imipramine], the “AGP variant to which the drug binds” value (human AGP variants; separate AGP variants) is given as “bind specifically to the A variant” and the “Binding to AGP” value (human AGP variants) is given as “bind strongly to AGP”.

For `CC(C)NCC(O)COc1cccc2ccccc12` (centres unmarked) [propranolol], the “Inhibition of binding of warfarin” value (AGP F1/S variant mixture) was “markedly inhibited” and the “Inhibition of binding of S-disopyramide” value (AGP A variant) was “markedly inhibited”.

For `CC/C(=C(\c1ccccc1)c1ccc(OCCN(C)C)cc1)c1ccccc1` [tamoxifen], the “Binding to AGP” value (human AGP variants) is given as “bind strongly to AGP” and the “Inhibition of binding of S-disopyramide” value (AGP A variant) is given as “specifically inhibited”.

In the case of `CCOc1ccccc1OCCN[C@H](C)Cc1ccc(OC)c(S(N)(=O)=O)c1` [tamsulosin], the “AGP variant to which the drug binds” value (human AGP variants) is given as “binds specifically to the F1/S variants”, the “Inhibition of binding of warfarin” value (AGP F1/S variant mixture) is given as “specifically inhibited” and the “Binding affinity … (S-warfarin binding site)” value [2] is given as “relatively high”.

For `CC(=O)CC(c1ccccc1)c1c(O)c2ccccc2oc1=O` (centres unmarked) [warfarin], the “AGP variant to which the drug binds” value (human AGP variants; separate AGP variants) is given as “to an F1/S variant mixture” and the “Effect on binding of tamsulosin” value (AGP F1/S variants) is given as “significantly decreased”.
